Laboratory results published in ChEMBL document CHEMBL1687848, “In vitro effect of qnrA1, qnrB1, and qnrS1 genes on fluoroquinolone activity against isogenic Escherichia coli isolates with mutations in gyrA and parC” (2011).
Converted amounts (≈) assume the structure as drawn.

What was measured:
Assay type in all cases: functional
[1] = tested on: Escherichia coli; experiment: Antibacterial activity against qnrS gene expressing Escherichia coli ATCC 25922 harboring GyrA S83L mutant and pBK-QnrS1 assessed as earliest time required to resistant colonies visible one step below mutant prevention concentration
[2] = tested on: Escherichia coli; experiment: Ratio of mutant prevention concentration to MIC for Escherichia coli ATCC 25922 expressing qnrA gene and pBK-QnrA1
Outline: (§1)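 MIC: broth microdilution per CLSI, in duplicate. The ratio is MPC over MIC. Strains are E. coli ATCC 25922 or its GyrA Ser83Leu gene-replacement mutant, with qnr genes on pBK-CMV introduced by electroporation.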

[3] = tested on: Escherichia coli; experiment: Antibacterial activity against qnrS gene expressing Escherichia coli ATCC 25922 harboring GyrA S83L mutant and pBK-QnrS1 assessed as resistant colonies recovered one step below mutant prevention concentration
Outline: (§2)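 Resistant colonies recovered from Mueller-Hinton plates one concentration step below the MPC for each fluoroquinolone were retested for MIC. Mutants taken from plated concentrations closest to the MPC had the QRDRs of gyrA and parC analysed.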

[4] = tested on: Escherichia coli; experiment: Antibacterial activity against Escherichia coli ATCC 25922 expressing qnrA gene and pBK-QnrA1 assessed as mutant prevention concentration
[5] = tested on: Escherichia coli; experiment: Antibacterial activity against Escherichia coli ATCC 25922 assessed as resistant colonies recovered one step below mutant prevention concentration; outline: as §2
[6] = tested on: Escherichia coli; experiment: Ratio of mutant prevention concentration to MIC for Escherichia coli ATCC 25922 expressing qnrB gene and pBK-QnrB1; outline: as §1
[7] = tested on: Escherichia coli; experiment: Antibacterial activity against Escherichia coli ATCC 25922 expressing qnrB gene and pBK-QnrB1 by broth microdilution method
[8] = tested on: Escherichia coli; experiment: Antibacterial activity against qnrS gene expressing Escherichia coli ATCC 25922 harboring ParC S80R mutant and pBK-QnrS1 by broth microdilution method
[9] = tested on: Escherichia coli; experiment: Antibacterial activity against qnrB gene expressing Escherichia coli ATCC 25922 harboring GyrA S83L mutant and pBK-QnrB1 assessed as earliest time required to resistant colonies visible one step below mutant prevention concentration
[10] = tested on: Escherichia coli; experiment: Antibacterial activity against Escherichia coli ATCC 25922 harboring ParC S80R mutant by broth microdilution method
[11] = tested on: Escherichia coli; experiment: Antibacterial activity against qnrB gene expressing Escherichia coli ATCC 25922 harboring ParC S80R mutant, ParC S80R mutant and pBK-QnrB1 by broth microdilution method
[12] = tested on: Escherichia coli; experiment: Antibacterial activity against qnrS gene expressing Escherichia coli ATCC 25922 harboring GyrA S83L mutant and pBK-QnrS1 by broth microdilution method
[13] = tested on: Escherichia coli; experiment: Antibacterial activity against qnrA gene expressing Escherichia coli ATCC 25922 harboring ParC S80R mutant and pBK-QnrA1 by broth microdilution method
[14] = tested on: Escherichia coli; experiment: Antibacterial activity against Escherichia coli ATCC 25922 expressing qnrA gene and pBK-QnrA1 assessed as earliest time required to resistant colonies visible one step below mutant prevention concentration
[15] = tested on: Escherichia coli; experiment: Antibacterial activity against Escherichia coli ATCC 25922 harboring GyrA S83L mutant and ParC S80R mutant by broth microdilution method
[16] = tested on: Escherichia coli; experiment: Antibacterial activity against qnrS gene expressing Escherichia coli ATCC 25922 harboring ParC S80R mutant, ParC S80R mutant and pBK-QnrS1 by broth microdilution method
[17] = tested on: Escherichia coli; experiment: Ratio of mutant prevention concentration to MIC for qnrS gene expressing Escherichia coli ATCC 25922 harboring GyrA S83L mutant and pBK-QnrS1; outline: as §1
[18] = tested on: Escherichia coli; experiment: Ratio of mutant prevention concentration to MIC for qnrA gene expressing Escherichia coli ATCC 25922 harboring GyrA S83L mutant and pBK-QnrA1; outline: as §1
[19] = tested on: Escherichia coli; experiment: Antibacterial activity against Escherichia coli ATCC 25922 expressing qnrA gene and pBK-QnrA1 assessed as resistant colonies recovered one step below mutant prevention concentration; outline: as §2
[20] = tested on: Escherichia coli; experiment: Antibacterial activity against qnrA gene expressing Escherichia coli ATCC 25922 harboring GyrA S83L mutant and pBK-QnrA1 by broth microdilution method
[21] = tested on: Escherichia coli; experiment: Antibacterial activity against Escherichia coli ATCC 25922 expressing qnrS gene and pBK-QnrS1 assessed as resistant colonies recovered one step below mutant prevention concentration; outline: as §2
[22] = tested on: Escherichia coli; experiment: Antibacterial activity against qnrB gene expressing Escherichia coli ATCC 25922 harboring ParC S80R mutant and pBK-QnrB1 by broth microdilution method
[23] = tested on: Escherichia coli; experiment: Antibacterial activity against Escherichia coli ATCC 25922 assessed as mutant prevention concentration
[24] = tested on: Escherichia coli; experiment: Ratio of mutant prevention concentration to MIC for qnrB gene expressing Escherichia coli ATCC 25922 harboring GyrA S83L mutant and pBK-QnrB1; outline: as §1
[25] = tested on: Escherichia coli; experiment: Antibacterial activity against qnrA gene expressing Escherichia coli ATCC 25922 harboring ParC S80R mutant, ParC S80R mutant and pBK-QnrA1 by broth microdilution method
[26] = tested on: Escherichia coli; experiment: Antibacterial activity against Escherichia coli ATCC 25922 harboring GyrA S83L mutant assessed as resistant colonies recovered one step below mutant prevention concentration; outline: as §2
[27] = tested on: Escherichia coli; experiment: Antibacterial activity against qnrA gene expressing Escherichia coli ATCC 25922 harboring GyrA S83L mutant and pBK-QnrA1 assessed as mutant prevention concentration
[28] = tested on: Escherichia coli; experiment: Antibacterial activity against Escherichia coli ATCC 25922 by broth microdilution method
[29] = tested on: Escherichia coli; experiment: Antibacterial activity against qnrB gene expressing Escherichia coli ATCC 25922 harboring GyrA S83L mutant and pBK-QnrB1 assessed as mutant prevention concentration
[30] = tested on: Escherichia coli; experiment: Antibacterial activity against Escherichia coli ATCC 25922 expressing qnrS gene and pBK-QnrS1 assessed as earliest time required to resistant colonies visible one step below mutant prevention concentration
[31] = tested on: Escherichia coli; experiment: Antibacterial activity against Escherichia coli ATCC 25922 harboring GyrA S83L mutant by broth microdilution method
[32] = tested on: Escherichia coli; experiment: Ratio of mutant prevention concentration to MIC for Escherichia coli ATCC 25922 harboring GyrA S83L mutant; outline: as §1
[33] = tested on: Escherichia coli; experiment: Antibacterial activity against Escherichia coli ATCC 25922 expressing qnrB gene and pBK-QnrB1 assessed as mutant prevention concentration
[34] = tested on: Escherichia coli; experiment: Antibacterial activity against Escherichia coli ATCC 25922 expressing qnrS gene and pBK-QnrS1 assessed as mutant prevention concentration
[35] = tested on: Escherichia coli; experiment: Ratio of mutant prevention concentration to MIC for Escherichia coli ATCC 25922; outline: as §1
[36] = tested on: Escherichia coli; experiment: Antibacterial activity against qnrA gene expressing Escherichia coli ATCC 25922 harboring GyrA S83L mutant and pBK-QnrA1 assessed as earliest time required to resistant colonies visible one step below mutant prevention concentration

**Q.** With `CCn1cc(C(=O)O)c(=O)c2cc(F)c(N3CCNCC3)cc21` [NORFLOXACIN] as the compound, how does the Time [1] read?
**A.** Its Time is 24 h.

**Q.** And the Ratio [2]?
**A.** Its Ratio is 16.

**Q.** And the MIC [3]?
**A.** The MIC was 2 µg/mL (≈ 6.26 µM).

**Q.** And the Activity [4]?
**A.** Its Activity is 8 µg/mL.

**Q.** And the MIC [5]?
**A.** The MIC was 0.25 µg/mL (≈ 0.783 µM).

**Q.** What about the Ratio [6] of the same compound?
**A.** The Ratio was 32.

**Q.** What about the MBC [7] of the same compound?
**A.** The MBC was 0.5 µg/mL (≈ 1.57 µM).

**Q.** And the MIC [7]?
**A.** Its MIC is 0.25 µg/mL (≈ 0.783 µM).

**Q.** What about the MBC [8] of the same compound?
**A.** Its MBC is 0.5 µg/mL (≈ 1.57 µM).

**Q.** And the MIC [8]?
**A.** Its MIC is 0.5 µg/mL (≈ 1.57 µM).

**Q.** What about the Time [9] of the same compound?
**A.** The Time was 24 h.

**Q.** And the MBC [10]?
**A.** The MBC was 0.03 µg/mL (≈ 0.0939 µM).

**Q.** And the MIC [10]?
**A.** Its MIC is 0.03 µg/mL (≈ 0.0939 µM).

**Q.** What about the MBC [11] of the same compound?
**A.** The MBC was 4 µg/mL (≈ 12.5 µM).

**Q.** What about the MIC [11] of the same compound?
**A.** Its MIC is 4 µg/mL (≈ 12.5 µM).

**Q.** And the MBC [12]?
**A.** Its MBC is 4 µg/mL (≈ 12.5 µM).

**Q.** What about the MIC [12] of the same compound?
**A.** Its MIC is 2 µg/mL (≈ 6.26 µM).

**Q.** What about the MBC [13] of the same compound?
**A.** Its MBC is 2 µg/mL (≈ 6.26 µM).

**Q.** What about the MIC [13] of the same compound?
**A.** The MIC was 0.5 µg/mL (≈ 1.57 µM).

**Q.** What about the Time [14] of the same compound?
**A.** The Time was 24 h.

**Q.** What about the MBC [15] of the same compound?
**A.** Its MBC is 2 µg/mL (≈ 6.26 µM).

**Q.** And the MIC [15]?
**A.** Its MIC is 2 µg/mL (≈ 6.26 µM).

**Q.** And the MBC [16]?
**A.** Its MBC is 16 µg/mL (≈ 50.1 µM).

**Q.** What about the MIC [16] of the same compound?
**A.** Its MIC is 8 µg/mL (≈ 25.1 µM).

**Q.** And the Ratio [17]?
**A.** The Ratio was 16.

**Q.** And the Ratio [18]?
**A.** Its Ratio is 16.

**Q.** And the MIC [19]?
**A.** The MIC was 1 µg/mL (≈ 3.13 µM).

**Q.** What about the MBC [20] of the same compound?
**A.** The MBC was 2 µg/mL (≈ 6.26 µM).

**Q.** What about the MIC [20] of the same compound?
**A.** The MIC was 2 µg/mL (≈ 6.26 µM).

**Q.** What about the MIC [21] of the same compound?
**A.** The MIC was 1 µg/mL (≈ 3.13 µM).

**Q.** And the MBC [22]?
**A.** The MBC was 0.5 µg/mL (≈ 1.57 µM).

**Q.** What about the MIC [22] of the same compound?
**A.** The MIC was 0.5 µg/mL (≈ 1.57 µM).

**Q.** What about the Activity [23] of the same compound?
**A.** Its Activity is 4 µg/mL.

**Q.** What about the Ratio [24] of the same compound?
**A.** Its Ratio is 16.

**Q.** What about the MBC [25] of the same compound?
**A.** The MBC was 64 µg/mL (≈ 200 µM).

**Q.** And the MIC [25]?
**A.** Its MIC is 8 µg/mL (≈ 25.1 µM).

**Q.** And the MIC [26]?
**A.** The MIC was 2 µg/mL (≈ 6.26 µM).

**Q.** And the Activity [27]?
**A.** Its Activity is 16 µg/mL.

**Q.** What about the MBC [28] of the same compound?
**A.** The MBC was 0.03 µg/mL (≈ 0.0939 µM).

**Q.** And the MIC [28]?
**A.** Its MIC is 0.015 µg/mL (≈ 0.047 µM).

**Q.** And the Activity [29]?
**A.** The Activity was 16 µg/mL.

**Q.** What about the Time [30] of the same compound?
**A.** Its Time is 24 h.

**Q.** And the MBC [31]?
**A.** The MBC was 0.5 µg/mL (≈ 1.57 µM).

**Q.** And the MIC [31]?
**A.** The MIC was 0.125 µg/mL (≈ 0.391 µM).

**Q.** And the Ratio [32]?
**A.** The Ratio was 32.

**Q.** What about the Activity [33] of the same compound?
**A.** Its Activity is 8 µg/mL.

**Q.** And the Activity [34]?
**A.** The Activity was 8 µg/mL.

**Q.** And the Ratio [35]?
**A.** Its Ratio is 266.7.

**Q.** What about the Time [36] of the same compound?
**A.** The Time was 24 h.
